PAD4 inh – inhibitors of human PAD4 | Q9UM07 | recombinant PAD4, RCA probe fluorescence polarization | inhibition, % at 6.36 µM | 330,000 compounds, 0.41% hits;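 active means percent inhibition above a cutoff equal to the mean of all tested compounds plus 3 SD, cut at about 15% in these data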;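 further: 0% = PAD4 with RCA probe and DMSO and 100% = probe without PAD4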
Target sequence (Q9UM07 whole entry, looked up): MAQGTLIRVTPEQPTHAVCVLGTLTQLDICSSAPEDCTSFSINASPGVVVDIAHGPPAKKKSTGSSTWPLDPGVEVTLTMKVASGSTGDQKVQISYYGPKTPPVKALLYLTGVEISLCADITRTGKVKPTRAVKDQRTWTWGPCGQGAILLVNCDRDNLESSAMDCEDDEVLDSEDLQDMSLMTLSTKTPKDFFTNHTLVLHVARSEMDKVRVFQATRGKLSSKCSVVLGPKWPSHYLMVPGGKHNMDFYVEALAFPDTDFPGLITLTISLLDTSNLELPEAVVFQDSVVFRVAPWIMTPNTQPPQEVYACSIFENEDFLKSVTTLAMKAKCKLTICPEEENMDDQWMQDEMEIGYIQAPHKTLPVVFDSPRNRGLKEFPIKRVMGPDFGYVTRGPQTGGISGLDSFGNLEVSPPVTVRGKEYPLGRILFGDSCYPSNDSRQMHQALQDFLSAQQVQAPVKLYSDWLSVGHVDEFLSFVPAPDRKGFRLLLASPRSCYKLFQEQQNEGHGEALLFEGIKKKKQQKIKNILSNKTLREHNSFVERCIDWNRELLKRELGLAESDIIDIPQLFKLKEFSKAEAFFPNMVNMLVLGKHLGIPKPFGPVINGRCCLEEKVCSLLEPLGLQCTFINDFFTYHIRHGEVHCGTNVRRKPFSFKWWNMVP
TDP2 absorb – blocks human TDP2 phosphodiesterase activity. AID 720702. O95551. inhibition, % at 12.8 µM. 370,000 compounds, 0.34% hits. recombinant TDP2, T5PNP hydrolysis, p-nitrophenol absorbance 415 nm;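 active means inhibition above the mean of all tested compounds plus 3 SD, set per campaign, cut at about 25% in these data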;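 further: 0% = DMSO with enzyme and 100% = buffer with substrate but no TDP2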
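Incubation: 2 h at 37 °C; Test system: recombinant human TDP2; Quantity: enzyme 120 nM; Read-out basis: percent inhibition; Medium: 50 mM Tris-HCl pH 7.5 with Mg2+, KCl, DTT, BSA; Repeats: single replicate; Compound: 12.8 µM single point, 1% DMSO; Signal: epi absorbance; Reagent: 5 mM T5PNP chromogenic substrate; Benchmarks: no-enzyme high, DMSO-plus-enzyme low.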
PRMT1 inh – PRMT1 (human) inhibition, primary screen | recombinant PRMT1, activity-based probe fluorescence polarization | AID 652257 | inhibition, % at 2.79 µM | Q99873 | 370,000 compounds, 1.3% hits;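 active means inhibition above about 21% made by adding two undisclosed values, limit read from the data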
GSTO1 inh – counter-screen for RBBP9 inhibitors: inhibitors of human GSTO1 | recombinant GSTO1, activity-based probe fluorescence polarization | 300,000 compounds, 1.1% hits | inhibition, % at 5.96 µM;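 active means inhibition above the campaign mean inhibition plus 3 SD, cut at about 35% in these data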;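 further: 0% = GSTO1-1 with DMSO and 100% = wells lacking GSTO1-1 enzyme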
Fh CTSL1 inh – blocks F. hepatica cathepsin L1 in PFM18AAP counter-screen; recombinant F. hepatica cathepsin L1, Z-Leu-Arg-MCA fluorescence; inhibition, % at 5.96 µM; 300,000 compounds, 0.49% hits;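 active means inhibition above the mean of all tested compounds plus 3 SD, set per screening campaign, cut at about 17% in these data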;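 further: 0% = plate median of test compound wells and 100% = 1 µM Z-Phe-Ala-diazomethylketone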
TDP2 inh conf – human TDP2 inhibition, confirmation. shares compounds with TDP2 absorb. recombinant human TDP2, absorbance read-out. inhibition, % at 12.8 µM. 1,100 compounds, 22% hits; in the data active means inhibition above about 25%;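 further: 0% = vehicle with enzyme and 100% = no enzyme buffer only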
* hit, by the source's call. Compounds with a hit are over-represented: about 2.5% of the library has one in this group of screens.

For CCS(=O)(=O)c1ccc(N=Nc2ccc(O)c3ncccc23)c(OC)c1 the results were TDP2 absorb -2 and PRMT1 inh 4.
CCOC(=O)[C@]12CCCC=C1N(CCc1ccc(OC)c(OC)c1)C(=O)[C@H](CC(=O)NCc1ccc(C)o1)C2 was read as TDP2 absorb 4 and PRMT1 inh 3.
O=S(=O)(Nc1c(S(=O)(=O)c2ccccc2)c2nc3ccccc3nc2n1C1CCCCC1)c1ccccc1 was read as PAD4 inh -8, TDP2 absorb 89*, PRMT1 inh 0, GSTO1 inh 49*, Fh CTSL1 inh -1 and TDP2 inh conf 84*.
`COCCn1cnc2c1c(=O)n(CC(=O)NC(=O)NC(C)(C)C)c(=O)n2Cc1ccccc1` gave TDP2 absorb 39*, PRMT1 inh -4 and TDP2 inh conf 2.
Screening Cc1ccc(/C([O-])=C(/C(=S)NCc2ccccc2)[n+]2cccc(CO)c2)cc1[N+](=O)[O-] returned TDP2 absorb 26*, PRMT1 inh 7 and TDP2 inh conf 1.
Screening Cc1cc(OC(C)C(=O)NC(Cc2c[nH]c3ccc(O)cc23)C(=O)O)c2c(C)c(C)c(=O)oc2c1 (centres undefined) returned PAD4 inh -4, TDP2 absorb 7, PRMT1 inh -2, GSTO1 inh 0 and Fh CTSL1 inh -1.
`Cc1ccc(OCCOc2cccc3ccc(C)nc23)c([N+](=O)[O-])c1` gave PAD4 inh -6, TDP2 absorb 25*, PRMT1 inh -2, GSTO1 inh -5, Fh CTSL1 inh 1 and TDP2 inh conf 10.
`O=C(Cn1cnc([N+](=O)[O-])c1)Nc1ccc(F)c(Cl)c1` gave TDP2 absorb 29*, PRMT1 inh -4 and TDP2 inh conf -8.
`COc1cc(CN2CC(C)OC(C)C2)cc(OC)c1` (centres undefined) gave PAD4 inh -4, TDP2 absorb 24*, PRMT1 inh -4, GSTO1 inh 5, Fh CTSL1 inh -1 and TDP2 inh conf 4.
For O=C(COC(=O)c1ccccc1SCC(=O)N1CCCC1)NC1CCCCC1 the results were PAD4 inh 2, TDP2 absorb 26*, PRMT1 inh 4, GSTO1 inh -8, Fh CTSL1 inh -1 and TDP2 inh conf 4.
Screening COc1cc(OC)c(C#N)c(S(=O)(=O)Cc2ccccc2)c1 returned PAD4 inh -6, TDP2 absorb -1, PRMT1 inh 3, GSTO1 inh -9 and Fh CTSL1 inh 1.
For CC(=O)NC1C(=O)N=C(SCC(=O)NC2CCCCC2)NC1=O (centres undefined) the results were PAD4 inh 3, TDP2 absorb 12, PRMT1 inh 17, GSTO1 inh 2 and Fh CTSL1 inh -3.
`N/C(=N\N=C\c1ccc(Br)o1)c1nonc1N` gave PAD4 inh 3, TDP2 absorb 30*, PRMT1 inh -2, GSTO1 inh -5, Fh CTSL1 inh 4 and TDP2 inh conf -1.
For CCOc1ccc2nc(SCC(=O)NCC3CCCO3)c(C#N)cc2c1 (centres undefined) the results were PAD4 inh 4, TDP2 absorb 27*, PRMT1 inh 1, GSTO1 inh -2, Fh CTSL1 inh 3 and TDP2 inh conf -2.
For COc1ccccc1N1CCN(CCCCOc2c(OC)cccc2OC)CC1 the results were PAD4 inh -4, TDP2 absorb 27*, PRMT1 inh 0, GSTO1 inh 0, Fh CTSL1 inh -1 and TDP2 inh conf -5.
C=CS(=O)(=O)N(Cc1nnn(Cc2ccccc2)c1Br)[C@@H](CC(C)C)C(=O)OC was read as TDP2 absorb 8 and PRMT1 inh 1.
`Oc1c(Br)cc(/C=N/n2c(-c3ccccc3)n[nH]c2=S)cc1Br` gave TDP2 absorb 6 and PRMT1 inh -6.
O=C(NC1CCCCN(Cc2cccc(C(F)(F)F)c2)C1=O)c1ccc(-c2ccccc2)cc1 (centres undefined) was read as TDP2 absorb 1 and PRMT1 inh 2.
Cc1ccc2ccc(C)[n+](CCCS(=O)(=O)[O-])c2c1 was read as PAD4 inh -10, TDP2 absorb 4, PRMT1 inh -2, GSTO1 inh -9 and Fh CTSL1 inh -1.
Screening Cc1nonc1NC(=O)CSc1nc(CCC2CCCC2)nc2ccccc12 returned PAD4 inh 0, TDP2 absorb 25*, PRMT1 inh 0, GSTO1 inh -25, Fh CTSL1 inh -7 and TDP2 inh conf 0.
`CCC(C)N=C1SCC(C)(/C=N/O)S1` (centres undefined) gave PAD4 inh -1, TDP2 absorb -1, PRMT1 inh 3, GSTO1 inh 15 and Fh CTSL1 inh -4.
For CCn1c(C)c(P(=O)(N2CCOCC2)N2CCOCC2)c2ccccc21 the results were PAD4 inh 3, TDP2 absorb 13, PRMT1 inh -1, GSTO1 inh -8 and Fh CTSL1 inh -7.
Screening Cc1cc(-c2ccccc2)nc2oc(C(=O)NN)c(N)c12 returned PAD4 inh -9, TDP2 absorb 30*, PRMT1 inh 1, GSTO1 inh 2, Fh CTSL1 inh 8 and TDP2 inh conf 6.
`CN(CCOc1ccccc1)CC(=O)Nc1ccc(S(=O)(=O)N2CCCC2)cc1` gave PAD4 inh -2, TDP2 absorb 30*, PRMT1 inh 6, GSTO1 inh -6, Fh CTSL1 inh -2 and TDP2 inh conf -5.
`Cn1c(-c2ccccc2)cnc1NCc1ccccc1` gave PAD4 inh -2, TDP2 absorb 29*, PRMT1 inh -3, GSTO1 inh 4, Fh CTSL1 inh 1 and TDP2 inh conf -5.
For COc1ccc(C)cc1NC(=S)NN1CCN(C)CC1 the results were PAD4 inh -3, TDP2 absorb 29*, PRMT1 inh 4, GSTO1 inh 1, Fh CTSL1 inh -4 and TDP2 inh conf 1.
COc1ccc(NC(=O)c2cccc(NC(=O)c3ccccc3)c2)cc1 was read as PAD4 inh 2, TDP2 absorb 5, PRMT1 inh 0, GSTO1 inh -8 and Fh CTSL1 inh 1.
`O=C(Nc1c(-c2ccc3c(c2)OCO3)[nH][nH]c1=O)c1cccc(C(F)(F)F)c1` gave TDP2 absorb 55*, PRMT1 inh -4 and TDP2 inh conf 9.
Cc1[nH][nH]c(=O)c1C(c1ccc(-c2ccc(Cl)c(C(=O)O)c2)o1)c1c(C)[nH][nH]c1=O was read as TDP2 absorb 51*, PRMT1 inh 13 and TDP2 inh conf -5.

Bioassay records (PubChem)
